Experimental data as given in ChEMBL document CHEMBL1137854, “Substituted piperazines as novel dipeptidyl peptidase IV inhibitors” (Bioorg Med Chem Lett, 2004).

How the values were obtained:
[1] = target: Dipeptidyl peptidase 2 (Homo sapiens, UniProt Q9UHL4); assay: Inhibitory concentration against quiescent cell proline peptidase
[2] = target: Dipeptidyl peptidase 4 (Homo sapiens, UniProt P27487); assay: Inhibitory concentration against Dipeptidylpeptidase IV
[3] = Clearance in rat; assay type: ADME, organism-based; conditions: in vivo
How it was run: (§1)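 Male Sprague-Dawley rats given compound intravenously at 1 mg/kg and orally at 2 mg/kg; plasma drug concentrations measured by LC/MS/MS.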

[4] = Bioavailability in rat; assay type: ADME, organism-based; conditions: in vivo; how it was run: as §1

Chain of Dipeptidyl peptidase 4 (P27487 whole entry): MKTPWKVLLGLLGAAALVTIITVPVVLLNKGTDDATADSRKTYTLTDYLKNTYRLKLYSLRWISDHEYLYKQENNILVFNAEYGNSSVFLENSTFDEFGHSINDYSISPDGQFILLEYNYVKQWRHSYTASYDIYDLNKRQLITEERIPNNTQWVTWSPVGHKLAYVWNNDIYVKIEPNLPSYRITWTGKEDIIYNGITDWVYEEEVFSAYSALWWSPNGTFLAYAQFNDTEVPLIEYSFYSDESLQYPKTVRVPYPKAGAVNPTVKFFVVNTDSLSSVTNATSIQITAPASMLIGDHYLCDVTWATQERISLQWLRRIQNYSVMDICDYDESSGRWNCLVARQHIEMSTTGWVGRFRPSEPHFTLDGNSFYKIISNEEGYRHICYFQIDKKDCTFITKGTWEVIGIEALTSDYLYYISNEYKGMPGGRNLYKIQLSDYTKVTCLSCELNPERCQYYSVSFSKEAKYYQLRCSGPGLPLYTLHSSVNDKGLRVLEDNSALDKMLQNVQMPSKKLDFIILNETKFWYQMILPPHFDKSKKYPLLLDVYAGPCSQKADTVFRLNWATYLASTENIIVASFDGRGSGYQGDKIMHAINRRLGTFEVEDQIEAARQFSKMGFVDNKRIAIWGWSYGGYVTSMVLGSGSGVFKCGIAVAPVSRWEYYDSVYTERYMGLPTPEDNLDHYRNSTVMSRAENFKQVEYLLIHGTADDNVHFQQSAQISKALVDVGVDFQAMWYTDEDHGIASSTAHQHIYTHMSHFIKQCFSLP

Structure (SMILES) | IC50 [1] [nM] | IC50 [2] [nM] | clearance [3] [mL/min/kg] | bioavailability [4] [%]
N[C@@H](CC(=O)N1CCNC[C@H]1Cc1ccccc1)Cc1ccccc1F | > 100000 | 139 |  | 
N[C@@H](CC(=O)N1CCNC[C@H]1c1ccc(F)cc1)Cc1ccccc1F | 23000 | 610 |  | 
CS(=O)(=O)Nc1cccc(NC(=O)CN2CCN(C(=O)C[C@H](N)Cc3ccccc3F)[C@H](Cc3ccccc3)C2)c1 |  |  | 130 | < 1
CS(=O)(=O)Nc1cccc(NC(=O)CN2CCN(C(=O)C[C@H](N)Cc3ccccc3)C(Cc3ccccc3)C2)c1 (some centres undefined) | 7700 |  |  | 
CN1CCN(C(=O)C[C@H](N)Cc2ccccc2F)[C@H](Cc2ccccc2)C1 | > 100000 | 225 |  | 
N[C@@H](CC(=O)N1CCN(Cc2ccccc2)C[C@H]1Cc1ccccc1)Cc1ccccc1F | 15000 | 405 |  | 
N[C@@H](CC(=O)N1CCNCC1)Cc1ccccc1F | > 100000 | 3700 |  | 
CS(=O)(=O)Nc1cccc(NC(=O)CN2CCN(C(=O)C[C@@H](N)Cc3ccc(F)c(F)c3)C(Cc3ccccc3)C2)c1 (some centres undefined) | 15000 | 36000 |  | 
N[C@@H](CC(=O)N1CCNC[C@H]1Cc1cccnc1)Cc1ccccc1F | > 100000 | 155 |  | 
N[C@@H](CC(=O)N1CCNC[C@H]1Cc1ccc(F)cc1)Cc1ccccc1F | > 100000 | 166 |  | 
NC(=O)CN1CCN(C(=O)C[C@H](N)Cc2ccccc2F)[C@H](Cc2ccccc2)C1 | 66000 | 114 |  | 
N[C@@H](CC(=O)N1CCNC[C@H]1Cc1cscn1)Cc1ccccc1F | > 100000 | 143 |  | 
N[C@@H](CC(=O)N1CCOC[C@H]1Cc1ccccc1)Cc1ccccc1F | > 100000 | 108 |  | 
N[C@@H](CC(=O)N1CCCC[C@H]1Cc1ccccc1)Cc1ccccc1F | > 100000 | 1040 |  | 
CS(=O)(=O)Nc1cccc(NC(=O)CN2CCN(C(=O)C[C@H](N)Cc3ccc(F)c(F)c3)C(Cc3ccccc3)C2)c1 (some centres undefined) | 450 | 44 |  | 
C[C@@H]1CNCCN1C(=O)C[C@H](N)Cc1ccccc1F | > 100000 | 1600 |  | 
CS(=O)(=O)Nc1cccc(NC(=O)CN2CCN(C(=O)C[C@H](N)Cc3ccc(F)c(F)c3)[C@@H](Cc3ccccc3)C2)c1 | 280 | 1100 |  | 
CS(=O)(=O)Nc1cccc(NC(=O)CN2CCN(C(=O)C[C@H](N)Cc3ccc(F)c(F)c3)[C@H](Cc3ccccc3)C2)c1 | 640 | 30 |  | 
CC(C)[C@@H]1CNCCN1C(=O)C[C@H](N)Cc1ccccc1F | 50000 | 922 |  | 
CS(=O)(=O)Nc1cccc(NC(=O)CN2CCN(C(=O)C[C@@H](N)Cc3ccccc3)C(Cc3ccccc3)C2)c1 (some centres undefined) | 19000 |  |  | 
N[C@@H](CC(=O)N1CCNC[C@H]1Cc1ccccc1)Cc1cc(F)ccc1F | 65000 |  |  | 
